Compound activity deposited in PubChem by several laboratories.
hiPSC survival – hiPSC single-cell survival enhancement; survival enhancement, % at 20 µM; actives 0.044% (n = 360,000); ATPlite luminescence; 100% = ROCK inhibitor wells, 0% = DMSO; in the data active means survival enhancement above about 18%;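 further: cells exposed to compounds for 16 hours before the ATP read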
UBC13 inh – blocks human UBC13 polyubiquitin chain formation | P61088 | TR-FRET | inhibition, % at 20 µM | actives 0.47% (n = 330,000); in the data active means inhibition above about 45%, passing the limit was not always enough
MPTP block – blocks calcium-induced mitochondrial swelling; isolated mouse mitochondria, Ca2+ swelling absorbance, 30 min; inhibition, % at 10 µM; actives 1.4% (n = 360,000);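 active means inhibition of 50% or more, scaled per plate between neutral and stimulator controls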;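 further: 0% = DMSO wells given calcium and 100% = 1 mM EGTA wells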
beta cell repl – induces beta-cell replication in MIN6 cells; AID 2380; MIN6 cells proliferation, ATPlite luminescence, 48 h; cells starved in 0.2% serum; 100% = growth in 10% serum; actives 0.29% (n = 330,000); proliferation, % at 10 µM;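 active means compounds whose signal lies at least 3.5 SD above the mean of all wells on their plate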;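 further: 0% = DMSO-treated cells in low-serum medium and 100% = 10% serum control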
Exocytosis inh – blocks lytic granule exocytosis; TALL-104 LAMP-1 surface exposure, flow cytometry; cells stimulated with thapsigargin and PMA; inhibition, % at 10 µM; actives 0.66% (n = 360,000);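 active means inhibition above about 55%, limit read from the data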
Apaf-1 inh – inhibitors of human Apaf-1 apoptosome | O14727 | reconstituted apoptosome caspase-3 activity, DEVD-Rh110 fluorescence | inhibition, % at 20 µM | actives 0.71% (n = 330,000) | AID 489030; active means inhibition of at least 40% at 20 µM;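 further: plate controls were DMSO wells for no effect and DEVD-CHO caspase inhibitor wells for full effect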
Target sequence (O14727 whole entry, looked up): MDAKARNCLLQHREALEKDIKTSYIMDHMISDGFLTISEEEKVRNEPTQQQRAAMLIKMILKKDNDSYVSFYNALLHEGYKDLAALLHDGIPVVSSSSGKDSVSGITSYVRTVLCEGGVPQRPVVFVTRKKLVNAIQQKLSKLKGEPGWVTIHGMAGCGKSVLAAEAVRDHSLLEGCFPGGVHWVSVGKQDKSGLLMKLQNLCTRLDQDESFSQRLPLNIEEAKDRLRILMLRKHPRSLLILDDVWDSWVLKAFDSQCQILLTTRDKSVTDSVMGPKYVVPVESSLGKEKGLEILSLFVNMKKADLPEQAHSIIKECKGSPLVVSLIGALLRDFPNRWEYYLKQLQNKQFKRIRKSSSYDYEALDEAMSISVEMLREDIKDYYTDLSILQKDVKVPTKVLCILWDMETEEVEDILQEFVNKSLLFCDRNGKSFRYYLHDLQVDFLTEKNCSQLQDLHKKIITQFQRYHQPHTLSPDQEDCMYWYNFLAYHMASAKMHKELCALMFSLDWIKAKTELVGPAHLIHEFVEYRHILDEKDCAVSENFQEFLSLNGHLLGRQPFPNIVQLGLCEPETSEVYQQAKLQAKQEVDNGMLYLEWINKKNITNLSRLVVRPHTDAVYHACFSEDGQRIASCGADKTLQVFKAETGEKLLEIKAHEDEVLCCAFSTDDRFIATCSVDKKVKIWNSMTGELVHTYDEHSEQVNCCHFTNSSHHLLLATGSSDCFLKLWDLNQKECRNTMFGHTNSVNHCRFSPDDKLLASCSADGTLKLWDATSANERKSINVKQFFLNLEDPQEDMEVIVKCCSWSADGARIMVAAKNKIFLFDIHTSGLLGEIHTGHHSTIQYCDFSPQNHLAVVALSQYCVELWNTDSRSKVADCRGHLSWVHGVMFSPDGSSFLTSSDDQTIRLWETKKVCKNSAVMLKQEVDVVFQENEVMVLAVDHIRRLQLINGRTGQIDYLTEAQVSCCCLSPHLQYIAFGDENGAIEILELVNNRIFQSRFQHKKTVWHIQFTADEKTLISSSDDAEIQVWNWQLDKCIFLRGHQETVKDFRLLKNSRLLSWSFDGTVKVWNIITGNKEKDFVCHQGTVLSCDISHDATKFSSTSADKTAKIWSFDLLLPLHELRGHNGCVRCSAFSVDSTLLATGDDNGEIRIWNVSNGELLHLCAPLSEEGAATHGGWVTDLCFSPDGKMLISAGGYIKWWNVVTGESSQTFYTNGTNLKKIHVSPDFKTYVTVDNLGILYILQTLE
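Assay system – apoptosome proteins · Medium – Hepes buffer, pH 7.5 · Also added – cytochrome c with DEVD-Rh110 · Timing – 30 min compound preincubation, 50 min activation, room temperature · Detection – Rh110 fluorescence, excitation 480 nm, emission 540 nm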
Apaf-1 inh conf – confirmation of Apaf-1 inhibitors; shares compounds with Apaf-1 inh; reconstituted apoptosome, caspase-3 DEVD-Rh110 fluorescence; inhibition, % at 20 µM; actives 25% (n = 1,800); AID 504614;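 active means mean inhibition of at least 40% at 20 µM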;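 further: plate controls were DMSO wells for no effect and DEVD-CHO caspase inhibitor control wells for full effect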
Rh110 quench – interferes with Rh110 fluorescence, flagging false Apaf-1 inhibitors. activation (fluorescence interference), % at 20 µM. 1,800 tested, under 10 active. Rh110 fluorescence interference, quenched caspase reaction. shares compounds with Apaf-1 inh. AID 504615;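 active means signal rise of 40% or more at 20 µM, treated as a fluorescence artifact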
Apaf1 inh interf – counter-screen for Apaf-1 inhibitors: fluorescence interference, dose response; IC50, µM; shares compounds with Apaf-1 inh; fluorescence interference counterscreen, Apaf-1 assay format; AID 588538; 460 tested, under 10 active; call rule not given here
* hit, by the source's call; nt = not tested or not shown. Shown are actives, neighbours in structure and some others; about 3% of the full set was active somewhere.

SMILES | hiPSC survival | UBC13 inh | MPTP block | beta cell repl | Exocytosis inh | Apaf-1 inh | Apaf-1 inh conf | Rh110 quench | others
COc1ccc(N2CCN(C(=O)c3ccc(COc4ccc5c(C)cc(=O)oc5c4)cc3)CC2)cc1 | 1 | -7 | 17 | -5 | 2 | 58* | 17 | 5
O=C1C(Cl)=C(N2CCCCC2)C(=O)C(Cl)=C1c1cnc(N2CCCCC2)s1 | -1 | -26 | 7 | -6 | 2 | 48* | 25 | 6
N#Cc1c(NCCCO)nc(NCc2ccccc2)c2c1CCN(Cc1ccccc1)C2 | -1 | -37 | -2 | -4 | 1 | 69* | 21 | 2
C/C(=N\Nc1nc2ccccc2s1)c1cccs1 | -4 | 8 | 5 | -5 | 1 | 29 | nt | nt
Cc1cc2cc(CNC(=O)c3ccc(S(=O)(=O)N4CCCCC4)cc3)ccc2n1C | 2 | -12 | 2 | -2 | 0 | 53* | 17 | 1
CCN1CCN(S(=O)(=O)c2ccc(Cl)c(C(=O)N(C)Cc3ccccc3)c2)CC1 | 0 | -1 | -1 | 2 | -4 | -7 | nt | nt
C/C(=N\NC(=S)NCCc1ccccc1)c1cccs1 | -2 | -12 | 0 | -2 | -3 | 18 | nt | nt
COc1ccc(CCn2c(N)c(C(=O)NCc3ccco3)c3nc4ccccc4nc32)cc1OC | 3 | -55 | 0 | -3 | 1 | 63* | 16 | 3
Cc1c(CCC(C)C)c(=O)n2c([nH]c3ccccc32)c1C#N | -2 | -4 | 49 | -7 | -3 | 60* | 65* | -2 | Apaf1 inh interf=>100
CCSc1nnc(NC(=O)[C@@H](NC(=O)c2cccc(C)c2)C(C)C)s1 | 0 | -7 | 1 | -2 | -5 | 14 | nt | nt
Cc1ccc(NC(=O)c2ccc(-c3cc(Cl)ccc3Cl)o2)c(C)c1 | 1 | nt | -2 | nt | 0 | nt | nt | nt
COc1ccc(N2CCN(C(=O)c3cc(C)on3)CC2)cc1 | 0 | -7 | 0 | 5 | 0 | -7 | nt | nt
CCCCCCSc1cccc(-c2nc3cc(C)ccn3c2NCc2ccccc2)c1 | -2 | 10 | 46 | -7 | 20 | 40* | 21 | 11
CCCCNS(=O)(=O)c1ccc2nc(SCC(N)=O)[nH]c2c1 | 0 | -3 | 0 | -3 | -3 | 9 | nt | nt
CCOC(=O)C1CCN(c2cc3c(cc2NC(=O)c2ccccc2OCC)n(C)c(=O)n3C)CC1 | 0 | 13 | -2 | -7 | 8 | 40* | 22 | 9
CN(C)CCCC1Sc2ccccc2Sc2ccccc21 (configuration not stated) | -1 | 24 | -3 | -3 | 16 | 5 | nt | nt
COc1cc2c(cc1OC)CN(Cc1cc(=O)n3c(-c4ccccc4)csc3n1)CC2 | 0 | -8 | 0 | -2 | -2 | 42* | 11 | 8
C[n+]1ccc(/C=C/c2ccccc2O)c2ccccc21 | -2 | -62 | 0 | -1 | -1 | -4 | nt | nt
CC(C)N(C(=O)[C@H]1CC(CC(=O)NC(C)(C)C)C(=O)N2CCc3c([nH]c4ccccc34)[C@]12C)C(C)C (some centres not stated) | -2 | -19 | 1 | -3 | -1 | 13 | nt | nt
C[C@@H]1CN([C@H](C)CO)C(=O)c2c(c3ccccc3n2C)-c2ccccc2CO[C@H]1CN(C)Cc1ccc(C(F)(F)F)cc1 | -2 | nt | -1 | nt | 4 | nt | nt | nt
CCOc1cc(/C=C\[N+](=O)[O-])ccc1OCC(=O)N1CCOCC1 | 8 | -13 | 0 | -7 | 7 | -7 | nt | nt
CC(=O)c1cccc(-c2ccc3c(=O)[nH]c(Nc4ccccc4)cc3c2)c1 | -1 | -110 | 2 | -3 | -15 | 96* | 88* | 8
COc1ccc(-n2c(N)c(C(=O)NCc3ccco3)c3nc4ccccc4nc32)c(OC)c1 | -3 | -35 | 0 | -1 | 5 | 65* | 16 | 0
O=S(=O)(/N=C/N1CCOCC1)c1ccc(Cl)cc1 | 2 | 9 | 1 | -1 | -2 | 43* | 11 | -3
CCN(CC)CCn1c(SCC(=O)Nc2ccc3c(c2)CCC3)nc2ccccc2c1=O | 0 | 40 | 0 | -8 | 4 | 51* | 7 | 8
SMILES | hiPSC survival | UBC13 inh | MPTP block | beta cell repl | Exocytosis inh | Apaf-1 inh | Apaf-1 inh conf | Rh110 quench | others
CCOC(=O)C1=C(COC(=O)c2ccc([N+](=O)[O-])s2)NC(=O)NC1C (configuration not stated) | 2 | 19 | -1 | -3 | -1 | 46* | 38 | 3
O=S(=O)(NCC1CCCO1)c1ccccc1 (configuration not stated) | 0 | -1 | 1 | 0 | 3 | 3 | nt | nt
CCOC(=O)C1(Cc2ccccc2C)CCCN(C(=O)CSC)C1 (configuration not stated) | 2 | nt | 1 | nt | -9 | nt | nt | nt
CC1CN(/C=C/C=O)C(C)CC1OC(=O)c1ccccc1 (configuration not stated) | 0 | -2 | 0 | -4 | -13 | 9 | nt | nt
CN1CCc2c(C#N)c(N3CCCCC3)nc(NCc3ccccc3)c2C1 | 15 | 20 | 0 | -6 | -1 | 52* | 21 | 11
O=C(OCC(=O)N1CCN(S(=O)(=O)c2ccccc2)CC1)c1ccc([N+](=O)[O-])o1 | 0 | 8 | 4 | -2 | 7 | 80* | 18 | 10
CN(CC(=O)Nc1ccc(Cl)c(C(F)(F)F)c1)C(=O)CC1Sc2ccccc2NC1=O (configuration not stated) | 0 | 17 | 0 | -6 | 0 | 51* | 47* | 19 | Apaf1 inh interf=>100
CC(=O)COc1cc2c(-c3cc4ccccc4o3)cc(=O)oc2cc1C | 1 | -7 | 0 | 2 | 11 | 7 | nt | nt
CC(=O)N(/N=C1\Sc2ccccc2C1=O)c1ccc(C)cc1C | -5 | -31 | 1 | -3 | -1 | 43* | 25 | 4
O=C1OC(Nc2ccc3ncccc3c2)c2ccccc21 (configuration not stated) | 0 | -38 | -1 | -2 | 5 | 82* | 78* | 0 | Apaf1 inh interf=>100
COc1ccc(N2CCN(C(=O)CCC(=O)N3Cc4ccccc4Oc4ncccc43)CC2)cc1 | 0 | -8 | 1 | 1 | 1 | 3 | nt | nt
CC1(C)CNc2cc(N)ccc2S1 | -1 | -28 | 1 | -3 | 2 | 50* | 70* | 8 | Apaf1 inh interf=>100
COc1ccc(S(=O)(=O)Oc2ccc3cccc(N)c3c2)cc1 | -1 | -89 | 16 | -4 | 53 | 88* | 13 | 13
O=C1c2ccccc2C(=O)c2[nH]c(=O)[nH]c21 | -1 | -191 | 1 | -5 | 12 | 80* | 75* | -2 | Apaf1 inh interf=>100
